Results as given in ChEMBL document CHEMBL4033777, “Next-Generation Hypoxic Cell Radiosensitizers: Nitroimidazole Alkylsulfonamides” (J Med Chem, 2018).
In brackets after ≈: the same amount, converted by molar mass.

Tests used:
[1] = Solubility of the compound in alphaMEM containing 5% FCS and 1% DMSO by HPLC analysis; assay type: physicochemical
Summary of the method: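 Saturated drug solutions were incubated at 37 °C in αMEM with 5% FCS and 1% DMSO. Dissolved drug was quantified by HPLC.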

Mus musculus [2] = test: Drug level in NIH-III mouse assessed as maximum achievable dose at 10 ml/kg, iv; assay type: ADME; conditions: in vivo
Summary of the method: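 Non-tumor-bearing female NIH-III mice (~20 g) received freshly prepared solutions i.v. at 10 mL/kg in 0.9% saline with 1% DMSO, or saline with 2 molar equivalents NaHCO3 for phosphate prodrugs. MAD was the maximum dose that dissolved in the injection volume.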

Plasma = test: Cmax in plasma of NIH-III mouse xenografted with human HCT116 cells at 2.20 mmol/kg, iv administered as single dose by HPLC analysis; assay type: ADME, organism-based; set-up: dose 2.2 mmol/kg, route intravenous; conditions: in vivo
Summary of the method: (§1)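 Female NIH-III mice bearing subcutaneous HCT116 xenografts (10^6 cells inoculated). At ca. 300 mm3 tumor size, a single i.v. dose was given at the MAD or 75% of the MTD. Vehicle was 0.9% saline with 1% DMSO, or saline with 2 molar equivalents NaHCO3 for phosphate prodrugs. Plasma and tumor were sampled at multiple times by cardiac puncture and excision, assayed by HPLC, and analysed noncompartmentally.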

[3] = Tmax in plasma of NIH-III mouse xenografted with human HCT116 cells at 2.20 mmol/kg, iv administered as single dose by HPLC analysis; assay type: ADME, organism-based; conditions: 2.2 mmol/kg
Summary of the method: (§2)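 Female NIH-III mice bearing subcutaneous HCT116 tumors (10^6 cells; ~300 mm3) got a single i.v. dose at the MAD or 75% of the MTD. Vehicle was saline with 1% DMSO, or saline with 2 equivalents of NaHCO3 for the phosphates. Plasma and tumor were sampled at multiple times by cardiac puncture and excision, drug was measured by HPLC, and Tmax came from noncompartmental analysis.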

[4] = Cmax in tumor of NIH-III mouse xenografted with human HCT116 cells at 2.20 mmol/kg, iv administered as single dose by HPLC analysis; assay type: ADME, organism-based, Neoplasm; set-up: dose 2.2 mmol/kg, route intravenous; conditions: in vivo; summary of the method: as §1
[5] = Tmax in tumor of NIH-III mouse xenografted with human HCT116 cells at 2.20 mmol/kg, iv administered as single dose by HPLC analysis; assay type: ADME, organism-based, Neoplasm; conditions: 2.2 mmol/kg; summary of the method: as §2
HCT-116 [6] = test: In vivo hypoxia radiosensitization activity in human HCT116 cells xenografted in NIH-III mouse assessed as survival ratio by measuring ratio of cell survival with 12.5 Gy radiation in absence to presence of compound at 2.20 mmol/kg, iv pretreated as single dose for 10 mins followed by irradiation measured after 18 hrs by excision assay; assay type: functional
Mus musculus [7] = test: Toxicity in NIH-III mouse xenografted with human HCT116 cells assessed as change in body weight with 12.5 Gy radiation at 2.20 mmol/kg, iv administered as single dose; conditions: in vivo
HCT-116 [8] = test: Cytotoxicity against human HCT116 cells incubated for 4 hrs under anaerobic condition measured after 5 days by sulforhodamine B assay; assay type: functional, cell-based
Summary of the method: (§3)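 STR-authenticated, mycoplasma-free HCT116 cells in αMEM + 5% FCS were seeded at 700 cells/well and allowed 2 h to attach. Drug was added from DMSO stocks (<1% DMSO) in serial 3-fold dilutions for 4 h, oxic or anoxic (Pd-catalyst anaerobic chamber, medium pre-equilibrated ≥3 days). After washing, cells regrew for 5 days before SRB staining and IC50 determination.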

HCT-116 [9] = test: Hypoxic cytotoxicity ratio of IC50 for human HCT116 cells under oxic condition to IC50 for human HCT116 cells under anoxic condition
Summary of the method: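 HCT116 cells, 700 per well and attached 2 h, got a 4 h exposure to 3-fold serial dilutions (<1% DMSO) under air or in a Pd-catalyst anaerobic chamber with pre-equilibrated medium. Cells were washed, regrown 5 days, and stained with sulforhodamine B to give IC50. HCR = oxic IC50 / anoxic IC50.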

HCT-116 [10] = test: (§4) Hypoxia radiosensitization activity in human HCT116 cells assessed as survival ratio by measuring ratio of cell survival with 15 Gy radiation in absence to presence of compound at anoxic IC50 preincubated for 1 hr followed by 15 Gy irradiation measured after 10 days by methylene blue staining-based cell counting method; assay type: functional
Summary of the method: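 Anoxic HCT116 cells were seeded at 10^5/well and treated at the anoxic IC50 concentration for 1 h at room temperature. They were irradiated with 15 Gy (60Co, ~2 Gy/min) in a sealed steel box, then plated clonogenically. Colonies of >50 cells were counted […]. SR15 = survival with radiation / survival with drug + radiation.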

HCT-116 [11] = test: Cytotoxicity against human HCT116 cells incubated for 4 hrs under aerobic condition measured after 5 days by sulforhodamine B assay; assay type: cell-based; summary of the method: as §3
[12] = Electrophilicity of the compound in pH 7 phosphate buffer assessed as one-electron reduction potential
Summary of the method: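 The one-electron reduction potential was set by pulse radiolysis equilibria at pH 7.0 (2.5 mM phosphate), established within 20 µs against benzylviologen, methylviologen or triquat. ΔE came from equilibrium constants via the Nernst equation, at three concentration ratios and 22 ± 2 °C.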

HCT-116 [13] = test: Cytotoxicity against human HCT116 cells at anoxic IC50 incubated for 1 hr at 21 degC by clonogenic survival assay; conditions: hct-116, 1 h
HCT-116 [14] = test: (§5) Hypoxia radiosensitization activity in human HCT116 cells assessed as sensitizer enhancement ratio by measuring ratio of radiation dose for 1% survival in absence to presence of compound at 0.68 mM preincubated for 1 hr followed by irradiation measured after 10 days by methylene blue staining-based cell counting method; assay type: functional
HCT-116 [15] = test: as §5, with “method relative to misonidazole” for “method”; assay type: functional
HCT-116 [16] = test: as §4, with “with” for “with 15 Gy”, “0.68 mM” for “anoxic IC50”, “6 to 29” for “15”; assay type: functional
HCT-116 [17] = test: as §4, with “with” for “with 15 Gy”, “0.68 mM” for “anoxic IC50”, “6 to 29” for “15”, “method relative to misonidazole” for “method”; assay type: functional
HCT-116 [18] = test: as §4, with “with” for “with 15 Gy”, “0.11 mM” for “anoxic IC50”, “6 to 29” for “15”; assay type: functional
HCT-116 [19] = test: as §4, with “with” for “with 15 Gy”, “0.11 mM” for “anoxic IC50”, “6 to 29” for “15”, “method relative to misonidazole” for “method”; assay type: functional

Compound: O=[N+]([O-])c1nccn1CS(=O)(=O)NCCOP(=O)(O)O
- solubility [1]: 185 mM (≈ 61.1 mg/mL)
- Drug uptake (Mus musculus [2]): 2.2 mmol/kg
- Cmax (Plasma): 900 µM
- Tmax [3]: 10 min
- Cmax [4]: 320 µM
- Tmax [5]: 10 min
- Ratio (HCT-116 [6]): 10
- Activity (Mus musculus [7]): Non-Toxic

Compound: COCCNS(=O)(=O)CCn1ccnc1[N+](=O)[O-]
- solubility [1]: 59.4 mM (≈ 16.5 mg/mL)
- IC50 (HCT-116 [8]): 400 µM
- Ratio IC50 (HCT-116 [9]): 5
- Ratio (HCT-116 [10]): 6.4
- IC50 (HCT-116 [11]): 380 to 4800 µM
- Activity [12]: -391 mV
- Activity (HCT-116 [13]): Non-Toxic

Compound: Cc1ncc([N+](=O)[O-])n1CCS(=O)(=O)NCCCN(C)C
- solubility [1]: > 53.8 mM
- IC50 (HCT-116 [8]): 1200 µM
- Ratio IC50 (HCT-116 [9]): 3
- Ratio (HCT-116 [10]): 8
- Activity (HCT-116 [13]): Non-Toxic

Compound: Cc1ncc([N+](=O)[O-])n1CCS(=O)(=O)NCCO
- solubility [1]: > 49.3 mM
- IC50 (HCT-116 [8]): 400 µM
- Ratio IC50 (HCT-116 [9]): 1.3
- Ratio (HCT-116 [10]): 3.4
- Ratio (HCT-116 [14]): 1.176
- fold change (FC) (HCT-116 [15]): 0.82
- Ratio (HCT-116 [16]): 1.616
- fold change (FC) (HCT-116 [17]): 0.36
- Activity (HCT-116 [13]): Non-Toxic

Compound: Cc1ncc([N+](=O)[O-])n1CCS(=O)(=O)NCCN1CCOCC1
- solubility [1]: 44.1 mM (≈ 15.3 mg/mL)
- IC50 (HCT-116 [8]): 800 µM
- Ratio IC50 (HCT-116 [9]): 1.4
- Ratio (HCT-116 [10]): 2.71
- Activity (HCT-116 [13]): Non-Toxic

Compound: COCCNS(=O)(=O)Cn1cncc1[N+](=O)[O-]
- Ratio (HCT-116 [18]): 1.9
- fold change (FC) (HCT-116 [19]): 0.44
- Activity (HCT-116 [13]): Non-Toxic

Compound: O=C(O)CNS(=O)(=O)Cn1ccnc1[N+](=O)[O-]
- solubility [1]: 59.3 mM (≈ 15.7 mg/mL)
- IC50 (HCT-116 [8]): 900 µM
- Ratio IC50 (HCT-116 [9]): 10
- Ratio (HCT-116 [10]): 4
- IC50 (HCT-116 [11]): 380 to 4800 µM
- Activity (HCT-116 [13]): Non-Toxic

Compound: COCCCNS(=O)(=O)CCn1c([N+](=O)[O-])cnc1C
- solubility [1]: 17 mM (≈ 5.21 mg/mL)
- IC50 (HCT-116 [8]): 3700 µM
- Ratio IC50 (HCT-116 [9]): 1.2
- Ratio (HCT-116 [10]): 5
- Activity (HCT-116 [13]): Non-Toxic

Compound: Cc1ncc([N+](=O)[O-])n1CCS(=O)(=O)N1CCC(N(C)C)CC1
- solubility [1]: 46.5 mM (≈ 16.1 mg/mL)
- IC50 (HCT-116 [8]): 700 µM
- Ratio IC50 (HCT-116 [9]): 2.9
- Ratio (HCT-116 [10]): 12
- Ratio (HCT-116 [14]): 1.67
- fold change (FC) (HCT-116 [15]): 1.15
- Ratio (HCT-116 [16]): 25
- fold change (FC) (HCT-116 [17]): 2.3
- Activity (HCT-116 [13]): Non-Toxic

Compound: CCN(CC)CCNS(=O)(=O)CCn1c([N+](=O)[O-])cnc1C
- solubility [1]: 45.7 mM (≈ 15.2 mg/mL)
- IC50 (HCT-116 [8]): 1300 µM
- Ratio IC50 (HCT-116 [9]): 2
- Ratio (HCT-116 [10]): 9
- Activity (HCT-116 [13]): Non-Toxic

Compound: Cc1ncc([N+](=O)[O-])n1CCS(=O)(=O)N1CCOCC1
- solubility [1]: 2.77 mM (≈ 0.843 mg/mL)
- IC50 (HCT-116 [8]): 38 µM
- Ratio IC50 (HCT-116 [9]): 1.5
- Ratio (HCT-116 [10]): 1.33
- Activity (HCT-116 [13]): Non-Toxic

Compound: COCC(O)Cn1ccnc1[N+](=O)[O-] (stereo not given) [MISONIDAZOLE]
- solubility [1]: > 100 mM
- IC50 (HCT-116 [8]): 530 µM
- Ratio IC50 (HCT-116 [9]): >62.44
- Ratio (HCT-116 [10]): 7.1
- Activity [12]: -389 mV
- Activity (HCT-116 [13]): Non-Toxic

Compound: O=[N+]([O-])c1cncn1CS(=O)(=O)NCCOP(=O)(O)O
- Drug uptake (Mus musculus [2]): 2.2 mmol/kg
- Cmax (Plasma): 1100 µM
- Tmax [3]: 10 min
- Cmax [4]: 140 µM
- Tmax [5]: 30 min
- Ratio (HCT-116 [6]): 13
- Activity (Mus musculus [7]): Non-Toxic
